According to ChEMBL document CHEMBL1129956, “4-substituted-3-phenylquinolin-2(1H)-ones: acidic and nonacidic glycine site N-methyl-D-aspartate antagonists with in vivo activity” (J Med Chem, 1997):
pIC50: −log10 of the molar value.

Assays:
[1] = test system: Mus musculus; assay: compound was evaluated in vivo for their ability to protect against audiogenic seizure in DBA/2 mice when administered 10 mg/kg ip 30 min prior to noise stimulation out of 8 mice tested; assay type: functional; conditions: route intraperitoneal
Procedure, shortened: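 DBA/2 mice given compound intraperitoneally 30 min before noise stimulation, with protection from audiogenic seizure scored. Results are reported as an ED50 (mg/kg) or as number of mice protected per number tested at a single dose.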

[2] = target: Glutamate receptor ionotropic, NMDA 1 (Rattus norvegicus, UniProt P35439); assay: In vitro ability to displace [3H]L-689,560 binding to glycine site on the N-methyl-D-aspartate (NMDA) glutamate receptor 1 from rat cortical membranes
Procedure, shortened: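 Glycine-site antagonist [3H]L-689,560 displaced from rat cortex/hippocampus membranes. IC50 (concentration inhibiting 50% of specific binding) taken from 5-point inhibition curves as the geometric mean of at least three experiments. A compound giving under 50% inhibition at 100 μM in two experiments is reported as >100 μM.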

[3] = test system: Mus musculus; assay: Evaluated in vivo for their ability to protect against audiogenic seizure in DBA/2 mice when administered 20 mg/kg ip 30 min prior to noise stimulation out of 8 mice tested; conditions: route intraperitoneal

For `N#CCOc1c(-c2cccc(Oc3ccccc3)c2)c(O)nc2cc(Cl)ccc12`, the “No. of mice protected” value [1] was 1, the pIC50 [2] was 5.92 and the “No. of mice protected” value [3] was 8.
